Results as given in ChEMBL document CHEMBL3425426, “Discovery of DS-1558: A Potent and Orally Bioavailable GPR40 Agonist” (ACS Med Chem Lett, 2015).
Activity calls are given as the source filed them.

How the values were obtained:
[1] = biological target: Free fatty acid receptor 1 (Homo sapiens, UniProt O14842); assay: Agonist activity at human GPR40 expressed in CHO cells assessed as calcium flux by FLIPR assay; assay type: functional, cell-based
[2] = biological target: T1, Peroxisome proliferator-activated receptor gamma (Homo sapiens, UniProt P37231); assay: Agonist activity at PPARgamma (unknown origin)
T1 sequence (P37231 whole entry): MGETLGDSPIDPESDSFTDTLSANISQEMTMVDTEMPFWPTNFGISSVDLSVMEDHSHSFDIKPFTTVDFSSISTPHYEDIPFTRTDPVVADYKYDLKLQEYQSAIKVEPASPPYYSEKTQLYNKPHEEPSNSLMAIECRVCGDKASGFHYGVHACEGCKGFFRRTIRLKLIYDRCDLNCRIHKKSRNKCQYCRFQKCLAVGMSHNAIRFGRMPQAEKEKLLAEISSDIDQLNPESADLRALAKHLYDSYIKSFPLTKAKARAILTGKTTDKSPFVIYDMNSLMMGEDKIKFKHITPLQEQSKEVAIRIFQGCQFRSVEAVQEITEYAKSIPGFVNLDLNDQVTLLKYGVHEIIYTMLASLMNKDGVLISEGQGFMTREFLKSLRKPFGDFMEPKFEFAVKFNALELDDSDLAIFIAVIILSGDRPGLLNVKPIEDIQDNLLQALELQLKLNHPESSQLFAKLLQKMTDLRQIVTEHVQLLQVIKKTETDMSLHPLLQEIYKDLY

[3] = biological target: T2, Peroxisome proliferator-activated receptor gamma (Homo sapiens) (UniProt P37231); assay: Agonist activity at PPARgamma (unknown origin) relative to rosiglitazone
T2 sequence (whole entry): T1 sequence (P37231 whole entry)

[4] = system: Rattus norvegicus; assay: Reduction in glucose excursion in ZDF rat at 10 mg/kg, po dosed 30 mins before glucose challenge by OGTT method; assay type: functional, organism-based; design: dose 10 mg/kg
How it was run: (§1)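 Male Zucker diabetic fatty rats, 9 weeks old, n = 6 per group. Oral dose given 30 min before an oral glucose challenge of 2 g/kg. Plasma glucose and plasma insulin were followed over time after the challenge. Values are reported as mean ± standard error.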

[5] = system: Rattus norvegicus; assay: Increase in plasma insulin level in ZDF rat at 10 mg/kg, po dosed 30 mins before glucose challenge by OGTT method; assay type: functional, organism-based; design: dose 10 mg/kg; how it was run: as §1
[6] = species: Homo sapiens; assay: Selectivity for human GPR40 over EP4 receptor (unknown origin)
[7] = species: Homo sapiens; assay: Selectivity for human GPR40 over sigma-2 receptor (unknown origin)
[8] = species: Homo sapiens; assay: Selectivity for human GPR40 over GCR (unknown origin)
[9] = species: Homo sapiens; assay: Selectivity for human GPR40 over histamine H1 receptor (unknown origin)
[10] = species: Homo sapiens; assay: Selectivity for human GPR40 over rolipram binding receptor (unknown origin)
[11] = system: Rattus norvegicus; assay: Reduction in glucose excursion in ZDF rat at 0.1 mg/kg, po dosed 30 mins before glucose challenge by OGTT method; assay type: functional, organism-based; design: dose 0.1 mg/kg; how it was run: as §1
[12] = species: Homo sapiens; assay: Selectivity for human GPR40 over 5HT3 receptor (unknown origin)
[13] = species: Homo sapiens; assay: Selectivity for human GPR40 over muscarinic M2 receptor (unknown origin)
[14] = species: Homo sapiens; assay: Selectivity for human GPR40 over thyroid receptor receptor (unknown origin)
[15] = species: Homo sapiens; assay: Selectivity for human GPR40 over adenosine A3 receptor (unknown origin)
[16] = species: Homo sapiens; assay: Selectivity for human GPR40 over androgen receptor (unknown origin)
[17] = species: Mus musculus; assay: Induction of glucose-stimulated insulin secretion in GPR40 knock out mouse pancreatic islets; assay type: functional
[18] = species: Homo sapiens; assay: Selectivity for human GPR40 over adrenergic alpha2A receptor (unknown origin)
[19] = species: Homo sapiens; assay: Selectivity for human GPR40 over histamine H2 receptor (unknown origin)
[20] = species: Homo sapiens; assay: Selectivity for human GPR40 over endothelin ETA receptor (unknown origin)
[21] = species: Homo sapiens; assay: Selectivity for human GPR40 over sigma-1 receptor (unknown origin)
[22] = species: Mus musculus; assay: Induction of glucose-stimulated insulin secretion in wild type mouse pancreatic islets; assay type: functional
[23] = species: Homo sapiens; assay: Selectivity for human GPR40 over calcium channel L-type dihydropyridine binding site (unknown origin)
[24] = species: Homo sapiens; assay: Selectivity for human GPR40 over MT1 receptor (unknown origin)
[25] = system: Rattus norvegicus; assay: Increase in plasma insulin level in ZDF rat at 0.1 mg/kg, po dosed 30 mins before glucose challenge by OGTT method; assay type: functional, organism-based; design: dose 0.1 mg/kg; how it was run: as §1
[26] = species: Homo sapiens; assay: Selectivity for human GPR40 over IL1 receptor (unknown origin)
[27] = species: Homo sapiens; assay: Selectivity for human GPR40 over nAchR alpha1 bungarotoxin binding site (unknown origin)
[28] = species: Homo sapiens; assay: Selectivity for human GPR40 over EGF receptor (unknown origin)
[29] = species: Homo sapiens; assay: Selectivity for human GPR40 over ERalpha (unknown origin)
[30] = species: Homo sapiens; assay: Selectivity for human GPR40 over adrenergic beta2 receptor (unknown origin)
[31] = species: Homo sapiens; assay: Selectivity for human GPR40 over adenosine A1 receptor (unknown origin)
[32] = species: Homo sapiens; assay: Selectivity for human GPR40 over human ERG channel
[33] = species: Homo sapiens; assay: Selectivity for human GPR40 over kainate receptor (unknown origin)
[34] = species: Homo sapiens; assay: Selectivity for human GPR40 over neuropeptide YY1 receptor (unknown origin)
[35] = species: Homo sapiens; assay: Selectivity for human GPR40 over mu opioid receptor (unknown origin)
[36] = species: Homo sapiens; assay: Selectivity for human GPR40 over KATP channel (unknown origin)
[37] = species: Homo sapiens; assay: Selectivity for human GPR40 over neuropeptide YY2 receptor (unknown origin)
[38] = species: Homo sapiens; assay: Selectivity for human GPR40 over adenosine A2A receptor (unknown origin)
[39] = species: Homo sapiens; assay: Selectivity for human GPR40 over P2Y receptor (unknown origin)
[40] = species: Homo sapiens; assay: Selectivity for human GPR40 over kappa opioid receptor (unknown origin)
[41] = species: Homo sapiens; assay: Selectivity for human GPR40 over bradykinin B2 receptor (unknown origin)
[42] = species: Homo sapiens; assay: Selectivity for human GPR40 over adrenergic alpha1B receptor (unknown origin)
[43] = species: Homo sapiens; assay: Selectivity for human GPR40 over nAchR (unknown origin)
[44] = species: Homo sapiens; assay: Selectivity for human GPR40 over P2X receptor (unknown origin)
[45] = species: Homo sapiens; assay: Selectivity for human GPR40 over muscarinic M1 receptor (unknown origin)
[46] = species: Homo sapiens; assay: Selectivity for human GPR40 over dopamine D3 receptor (unknown origin)
[47] = species: Homo sapiens; assay: Selectivity for human GPR40 over adrenergic beta1 receptor (unknown origin)
[48] = species: Homo sapiens; assay: Selectivity for human GPR40 over central GABAB1A receptor (unknown origin)
[49] = species: Homo sapiens; assay: Selectivity for human GPR40 over central GABAA receptor flunitrazepam binding site (unknown origin)
[50] = species: Homo sapiens; assay: Selectivity for human GPR40 over adrenergic alpha1D receptor (unknown origin)
[51] = species: Homo sapiens; assay: Selectivity for human GPR40 over GPR103 (unknown origin)
[52] = species: Homo sapiens; assay: Selectivity for human GPR40 over CysLT1 receptor (unknown origin)
[53] = system: Rattus norvegicus; assay: Reduction in glucose excursion in ZDF rat at 0.03 mg/kg, po dosed 30 mins before glucose challenge by OGTT method; assay type: functional, organism-based; design: dose 0.03 mg/kg; how it was run: as §1
[54] = species: Homo sapiens; assay: Selectivity for human GPR40 over central imidazoline I2 receptor (unknown origin)
[55] = species: Homo sapiens; assay: Selectivity for human GPR40 over sodium channel site 2 (unknown origin)
[56] = species: Homo sapiens; assay: Selectivity for human GPR40 over PAF receptor (unknown origin)
[57] = species: Homo sapiens; assay: Selectivity for human GPR40 over central GABAA receptor muscimol binding site (unknown origin)
[58] = species: Homo sapiens; assay: Selectivity for human GPR40 over SERT (unknown origin)
[59] = species: Homo sapiens; assay: Selectivity for human GPR40 over NK1 receptor (unknown origin)
[60] = species: Homo sapiens; assay: Selectivity for human GPR40 over GABA transporter (unknown origin)
[61] = species: Homo sapiens; assay: Selectivity for human GPR40 over NET (unknown origin)
[62] = species: Homo sapiens; assay: Selectivity for human GPR40 over muscarinic M3 receptor (unknown origin)
[63] = species: Homo sapiens; assay: Selectivity for human GPR40 over DAT (unknown origin)
[64] = species: Homo sapiens; assay: Selectivity for human GPR40 over dopamine D1 receptor (unknown origin)
[65] = species: Homo sapiens; assay: Selectivity for human GPR40 over endothelin ETB receptor (unknown origin)
[66] = biological target: T2, Peroxisome proliferator-activated receptor gamma (Homo sapiens); assay: Agonist activity at PPARgamma (unknown origin) up to 100 uM
[67] = species: Homo sapiens; assay: Selectivity for human GPR40 over NMDA receptor phencyclidine binding site (unknown origin)
[68] = species: Homo sapiens; assay: Selectivity for human GPR40 over calcium channel L-type benzothiazepine binding site (unknown origin)
[69] = species: Homo sapiens; assay: Selectivity for human GPR40 over 5HT1A receptor (unknown origin)
[70] = species: Homo sapiens; assay: Selectivity for human GPR40 over bradykinin B1 receptor (unknown origin)
[71] = species: Homo sapiens; assay: Selectivity for human GPR40 over dopamine D2S receptor (unknown origin)
[72] = species: Homo sapiens; assay: Selectivity for human GPR40 over delta opioid receptor (unknown origin)
[73] = species: Homo sapiens; assay: Selectivity for human GPR40 over dopamine D4.2 receptor (unknown origin)
[74] = species: Homo sapiens; assay: Selectivity for human GPR40 over NMDA receptor glycine binding site (unknown origin)
[75] = species: Homo sapiens; assay: Selectivity for human GPR40 over adrenergic alpha1A receptor (unknown origin)
[76] = species: Homo sapiens; assay: Selectivity for human GPR40 over histamine H3 receptor (unknown origin)
[77] = species: Homo sapiens; assay: Selectivity for human GPR40 over phorbol ester receptor (unknown origin)
[78] = system: Liver microsome; assay: Drug metabolism in human liver microsomes assessed as 2-methylbenzaldehyde formation at 500 uM incubated for 1 hr in presence of GSH and NADPH and by LC-MS/MS based GSH trapping assay; assay type: ADME

Chain of Free fatty acid receptor 1 (O14842 whole entry): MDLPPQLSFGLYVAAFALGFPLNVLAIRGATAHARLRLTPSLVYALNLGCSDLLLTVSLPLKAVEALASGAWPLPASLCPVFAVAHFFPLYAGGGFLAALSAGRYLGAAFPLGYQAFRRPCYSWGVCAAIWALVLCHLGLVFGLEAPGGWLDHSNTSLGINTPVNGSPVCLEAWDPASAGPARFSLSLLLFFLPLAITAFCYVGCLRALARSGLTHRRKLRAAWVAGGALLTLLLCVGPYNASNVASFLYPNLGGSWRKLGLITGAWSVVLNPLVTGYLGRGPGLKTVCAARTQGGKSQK

CCO[C@@H](CC(=O)O)c1ccc(O[C@H]2CCc3ccccc32)cc1
69 nM: EC50 [1]

CCO[C@H](CC(=O)O)c1ccc(O[C@@H]2CCc3c2cccc3C(F)(F)F)cc1
330 nM: EC50 [1]

CCO[C@@H](CC(=O)O)c1ccc(O[C@@H]2CCc3c(C)cccc32)cc1
29 nM: EC50 [1]

CCO[C@@H](CC(=O)O)c1ccc(O[C@@H]2CCc3ccccc32)cc1
31 nM: EC50 [1]

CCO[C@H](CC(=O)O)c1ccc(O[C@H]2CCc3c2cccc3C(F)(F)F)cc1
2600 nM: EC50 [1]

CCO[C@H](CC(=O)O)c1ccc(OCc2ccc(Cl)c(Cl)c2)cc1
360 nM: EC50 [1]

CCO[C@@H](CC(=O)O)c1ccc(OCc2ccc(C(F)(F)F)cc2)cc1
10400 nM: EC50 [2]
5.3 nM: EC50 [1]
11.3%: Emax [3]

CCO[C@@H](CC(=O)O)c1ccc(O[C@@H]2CCc3c(Cl)cccc32)cc1
5 nM: EC50 [1]

CCOC(CC(=O)O)c1ccc(OCc2ccc(Cl)c(Cl)c2)cc1 (racemic)
6.2 nM: EC50 [1]

N[C@@H](CC(=O)N1CCn2c(nnc2C(F)(F)F)C1)Cc1cc(F)c(F)cc1F
active: Activity [4] | Activity [5]

CCO[C@@H](CC(=O)O)c1ccc(OCc2ccc(Cl)c(Cl)c2)cc1
3.9 nM: EC50 [1]

CCO[C@@H](CC(=O)O)c1ccc(OC2Cc3ccccc3C2)cc1
83 nM: EC50 [1]

CCO[C@@H](CC(=O)O)c1ccc(O[C@@H]2CCc3c2cccc3C(F)(F)F)cc1
> 100: Selectivity ratio [6] | Selectivity ratio [7] | Selectivity ratio [8] | Selectivity ratio [9] | Selectivity ratio [10] | Selectivity ratio [12] | Selectivity ratio [13] | Selectivity ratio [14] | Selectivity ratio [15] | Selectivity ratio [16] | Selectivity ratio [18] | Selectivity ratio [19] | Selectivity ratio [20] | Selectivity ratio [21] | Selectivity ratio [23] | Selectivity ratio [24] | Selectivity ratio [26] | Selectivity ratio [27] | Selectivity ratio [28] | Selectivity ratio [29] | Selectivity ratio [30] | Selectivity ratio [31] | Selectivity ratio [32] | Selectivity ratio [33] | Selectivity ratio [34] | Selectivity ratio [35] | Selectivity ratio [36] | Selectivity ratio [37] | Selectivity ratio [38] | Selectivity ratio [39] | Selectivity ratio [40] | Selectivity ratio [41] | Selectivity ratio [42] | Selectivity ratio [43] | Selectivity ratio [44] | Selectivity ratio [45] | Selectivity ratio [46] | Selectivity ratio [47] | Selectivity ratio [48] | Selectivity ratio [49] | Selectivity ratio [50] | Selectivity ratio [51] | Selectivity ratio [52] | Selectivity ratio [54] | Selectivity ratio [55] | Selectivity ratio [56] | Selectivity ratio [57] | Selectivity ratio [58] | Selectivity ratio [59] | Selectivity ratio [60] | Selectivity ratio [61] | Selectivity ratio [62] | Selectivity ratio [63] | Selectivity ratio [64] | Selectivity ratio [65] | Selectivity ratio [67] | Selectivity ratio [68] | Selectivity ratio [69] | Selectivity ratio [70] | Selectivity ratio [71] | Selectivity ratio [72] | Selectivity ratio [73] | Selectivity ratio [74] | Selectivity ratio [75] | Selectivity ratio [76] | Selectivity ratio [77]
3.7 nM: EC50 [1]
active: Activity [11] | Activity [22] | Activity [25] | Activity [53]
inactive: Activity [17] | Activity [66]

CCOc1cccc2c1CC[C@H]2Oc1ccc([C@H](CC(=O)O)OCC)cc1
63 nM: EC50 [1]

CCO[C@@H](CC(=O)O)c1ccc(O[C@@H]2CCCc3ccccc32)cc1
62 nM: EC50 [1]

CCOC(CC(=O)O)c1ccc(OCc2ccccc2C)cc1 (racemic)
metabolite_detected: Drug metabolism [78]

CCO[C@@H](CC(=O)O)c1ccc(O[C@H]2CCc3c2cccc3C(F)(F)F)cc1
19 nM: EC50 [1]
